PREPL inh: human PREPL enzyme inhibition; Q4J6C6; recombinant PREPL, fluorescence polarization activity-based probe; inhibition, % at 5.96 µM; 320,000 tested, 0.68% active; AID 2751; in the data active = inhibition above about 43%;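 note: 0% = enzyme with DMSO and 100% = wells lacking enzyme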
Target sequence (Q4J6C6 whole entry, looked up): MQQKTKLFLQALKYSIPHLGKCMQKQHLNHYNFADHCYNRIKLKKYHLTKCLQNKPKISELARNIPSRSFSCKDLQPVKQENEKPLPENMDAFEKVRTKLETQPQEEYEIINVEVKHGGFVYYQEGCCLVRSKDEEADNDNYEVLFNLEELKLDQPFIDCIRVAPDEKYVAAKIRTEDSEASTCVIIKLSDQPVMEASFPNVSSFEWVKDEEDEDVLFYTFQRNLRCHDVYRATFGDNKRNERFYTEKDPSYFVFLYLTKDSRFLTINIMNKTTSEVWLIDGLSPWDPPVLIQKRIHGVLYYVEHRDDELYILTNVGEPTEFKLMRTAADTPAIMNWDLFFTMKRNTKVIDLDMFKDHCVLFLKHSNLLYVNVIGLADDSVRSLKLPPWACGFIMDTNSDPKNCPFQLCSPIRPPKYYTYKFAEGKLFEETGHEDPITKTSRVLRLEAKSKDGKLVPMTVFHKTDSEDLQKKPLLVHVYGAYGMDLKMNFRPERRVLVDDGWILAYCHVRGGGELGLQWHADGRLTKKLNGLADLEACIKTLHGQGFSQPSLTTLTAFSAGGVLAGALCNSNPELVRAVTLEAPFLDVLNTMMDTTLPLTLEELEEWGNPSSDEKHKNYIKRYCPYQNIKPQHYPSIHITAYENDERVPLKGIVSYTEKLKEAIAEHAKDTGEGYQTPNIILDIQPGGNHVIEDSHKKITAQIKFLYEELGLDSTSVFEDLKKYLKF
NR3A LBD binder: NR3A (human) ligand-binding domain modulation. 340,000 tested, 2.5% active. NR3A LBD differential scanning fluorimetry, Tm shift; 0% = protein alone, 100% = glycine-bound protein. AID 1259313. Tm shift relative to glycine control, % at 25 µM;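 active = melting temperature shift of at least 10% of the positive control shift, at one fixed dose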
Beta apoptosis: beta cell apoptosis inhibition; INS-1E cytokine-induced death, ATP luminescence, 48 h; percent of positive-control rescue, neutral wells zero; 300,000 tested, 0.8% active; protection from apoptosis, % (test concentration not listed);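 active = Every replicate reaches about 75%, or at least half do and their mean reaches it too, limit read from the data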;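 note: 0% = cytokine-treated negative control wells and 100% = positive control rescue; higher means more ATP so stronger rescue from cytokine killing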
CHOP inh: inhibitors of CHOP induction in ER stress response; CHO-K1 CHOP-promoter luciferase, tunicamycin-induced, 15-18 h; inhibition, % at 10 µM; 220,000 tested, 3.8% active;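 active = compounds that reduced the stress-induced luciferase reporter signal by more than about 70% of percent inhibition, limit read from the data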;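 note: 0% = tunicamycin plus vehicle and 100% = wells without tunicamycin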
CSC inhib: blocks cancer stem cells; cancer stem cell-like cells viability, luminescence; inhibition, % at 7.5 µM; 300,000 tested, 1.1% active; in the data active = inhibition above about 75%; tested in HMLE shEcad cells
T cruzi repl: blocks replication of Trypanosoma cruzi | T. cruzi beta-gal in NIH3T3, luminescence, 90 h | 300,000 tested, 1.4% active | inhibition, % (no concentration beside the values);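 active = mean inhibition across valid replicates above about 55%, limit read from the data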;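 note: signal also drops with host cell toxicity which is not excluded here; 0% = plate median of DMSO wells and 100% = zero luminescence signal; higher percent means less beta-gal luminescence so fewer parasites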
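compound dosing = single 50 nL compound addition per well in DMSO | material = NIH/3T3 host cells with β-galactosidase reporter T. cruzi | input = 5,000 host fibroblasts per well | timing = ≥90 h infection period, 3 h prior cell attachment | read-out basis = percent inhibition of parasite-derived β-gal signal | detection = GalScreen β-gal luminescence, detergent lysis, 60 min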
CHOP inh conf: confirmation of CHOP induction inhibitors | shares compounds with CHOP inh | CHO-CHOP promoter luciferase reporter, tunicamycin-induced, luminescence | inhibition, % at 10 µM | 2,100 tested, 45% active | AID 504437;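 active = mean of three repeat readings of reporter signal inhibition above a set limit, cut at about 70% in these data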;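 note: 0% = tunicamycin plus vehicle and 100% = wells lacking tunicamycin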
An asterisk follows results filed as active. Rows were chosen to be rich in hits. Some 6.7% of all compounds tested hit in one or more screens of this group.

`CC1(c2ccc(OC(F)F)cc2)NC(=O)N(/N=C/c2c(O)ccc3ccccc23)C1=O` (centres undefined) gave PREPL inh 3.0, NR3A LBD binder 12.4*, CHOP inh 100.7*, CSC inhib 31.3, T cruzi repl -8.8 and CHOP inh conf 95.8*.
`CCNC(=O)Nn1c(-c2ccccc2)nc2ccccc2c1=O` gave PREPL inh 2.6, NR3A LBD binder 5.6, Beta apoptosis -3.7, CHOP inh 1.1 and CSC inhib -2.1.
Screening O=C(NCCSCc1c(F)cccc1Cl)Nc1ccccc1 returned PREPL inh -15.0, NR3A LBD binder -5.2, Beta apoptosis -7.6, CSC inhib 14.4 and T cruzi repl 10.8.
For CCCCc1nc2ccccc2c(=O)n1NC(=O)c1c(O)c2ccccc2n(C)c1=O the results were PREPL inh 3.6, NR3A LBD binder -12.2, Beta apoptosis 15.1, CHOP inh 98.0*, CSC inhib 15.5, T cruzi repl -10.3 and CHOP inh conf 92.0*.
Screening Cc1ccc(C(=O)N[C@H](C(=O)NC2CCCCC2)C(C)C)cc1 returned PREPL inh 5.0, NR3A LBD binder 1.1, Beta apoptosis 1.6 and CSC inhib -15.1.
`CC(=O)C1=C(c2ccc(Br)cc2)C(=O)c2ccccc2C1=O` gave PREPL inh 8.8, NR3A LBD binder 2.1, Beta apoptosis 107.2*, CHOP inh 109.6*, CSC inhib 113.9*, T cruzi repl 55.0* and CHOP inh conf 107.7*.
CCSc1nnc(NC(=O)c2ccccc2)s1 was read as PREPL inh -3.0, NR3A LBD binder -3.2, Beta apoptosis -7.2, CHOP inh -155.0, CSC inhib -2.1 and T cruzi repl -3.8.
`Cc1cc(C)c2c(CC(=O)NC3CCS(=O)(=O)C3)coc2c1` (centres undefined) gave PREPL inh 0.0, NR3A LBD binder -3.0, Beta apoptosis -5.0, CSC inhib -2.1 and T cruzi repl -4.9.
O=C(Nc1ccccc1)Nc1cc(Cl)cc(Cl)c1 was read as PREPL inh -24.9, Beta apoptosis 69.8, CHOP inh 111.5*, CSC inhib 80.9*, T cruzi repl inconclusive and CHOP inh conf 67.9.
For Cn1c(=O)c(C(=O)Nc2ncccc2O)c(O)c2ccccc21 the results were PREPL inh -2.2, NR3A LBD binder -1.2, Beta apoptosis 3.7, CHOP inh 109.9*, CSC inhib -7.6, T cruzi repl -0.1 and CHOP inh conf 84.3*.
C[C@H](NC(N)=O)C(=O)Nc1ccc2c(c1)OCO2 was read as PREPL inh 5.4, NR3A LBD binder -1.0, Beta apoptosis -2.9, CHOP inh -19.5, CSC inhib -7.3 and T cruzi repl -11.1.
For O=C(Nc1ccc(Oc2c(F)c(F)c(F)c(F)c2F)cc1)OC1CCN2Cc3ccccc3N=C12 (centres undefined) the results were PREPL inh 12.0, NR3A LBD binder -1.7, Beta apoptosis 71.0, CHOP inh 100.2*, CSC inhib 103.5*, T cruzi repl 18.0 and CHOP inh conf 125.4*.
`CCN(CC)C(=O)c1csc(Nc2ccc(C)cc2)n1` gave PREPL inh 6.7, NR3A LBD binder -0.3, Beta apoptosis 3.7, CHOP inh -14.2, CSC inhib 1.4 and T cruzi repl 11.2.
Screening CCCCCn1c(CN(C)Cc2ccccc2)nc2c1c(=O)n(C)c(=O)n2C returned NR3A LBD binder -2.6, CHOP inh -17.4 and T cruzi repl 10.5.
Screening COc1ccc(NC(=O)CN(C)C(=O)c2cc(CN3C(=O)c4ccccc4C3=O)ccc2OC)cc1 returned PREPL inh -1.5, NR3A LBD binder -1.9, CSC inhib -6.9 and T cruzi repl -0.5.
`Cc1ccc(NC(=O)CCC(=O)N/N=C/c2ccccc2O)cc1` gave PREPL inh -2.5, NR3A LBD binder -2.7, Beta apoptosis 68.4, CSC inhib 7.1 and T cruzi repl 1.0.
Screening CS(=O)(=O)c1ccc(NS(=O)(=O)c2ccc(Cl)c(C(=O)NCc3ccco3)c2)cc1 returned PREPL inh 14.0, NR3A LBD binder -1.3 and Beta apoptosis 0.3.
Screening Cc1oc(=O)c(NC(=O)c2cccc(Cl)c2)cc1C(=O)c1ccccc1 returned PREPL inh -5.7, NR3A LBD binder 1.0, Beta apoptosis 8.6, CHOP inh 103.9*, CSC inhib inconclusive, T cruzi repl -20.9 and CHOP inh conf 64.2.
Screening Nc1c(S(=O)(=O)c2cccc(Cl)c2)c2nc3ccccc3nc2n1/N=C/c1ccc(O)c(O)c1 returned PREPL inh 64.6*, Beta apoptosis 51.2, CHOP inh 107.4*, CSC inhib -9.7, T cruzi repl 62.0* and CHOP inh conf 102.8*.
`Cc1ccc(C2(C(F)(F)F)NC(=O)N3C(=C2C#N)Nc2ccccc23)cc1` (centres undefined) gave PREPL inh -5.0, NR3A LBD binder -0.6, Beta apoptosis 3.5, CHOP inh 107.1*, CSC inhib -9.6, T cruzi repl 4.1 and CHOP inh conf 37.1.
For O=C(N/N=C/c1ccc(F)cc1)c1c(O)c2ccccc2[nH]c1=O the results were PREPL inh 7.2, NR3A LBD binder 5.1, Beta apoptosis -2.1, CHOP inh 100.6*, CSC inhib 4.5, T cruzi repl 2.1 and CHOP inh conf 72.4*.
For COc1ccc(C(=O)/C=C/C(=O)N(CC(=O)NC2CCCCC2)Cc2cccs2)c(O)c1 the results were PREPL inh 5.6, NR3A LBD binder 0.3, Beta apoptosis 39.0, CHOP inh 107.7*, CSC inhib 76.1*, T cruzi repl -18.5 and CHOP inh conf 118.9*.
For CC(C(=O)NC(=O)NC1CCCCC1)N(C)CC(=O)Nc1ccc(F)c(F)c1F (centres undefined) the results were PREPL inh 1.3, NR3A LBD binder -0.4, Beta apoptosis 7.7, CSC inhib -11.0 and T cruzi repl 14.3.
Screening O/N=C/c1ccccc1Oc1ccccc1 returned PREPL inh -4.3, NR3A LBD binder -7.0, Beta apoptosis -3.1, CHOP inh 18.4, CSC inhib -4.0 and T cruzi repl 3.3.
`CC(C)COc1ccc(/C(=N/O)c2ccccc2)cc1` gave PREPL inh 8.9, NR3A LBD binder 1.1, Beta apoptosis 2.5, CHOP inh 107.4*, CSC inhib 3.4, T cruzi repl 44.7 and CHOP inh conf 92.5*.
Screening CCCN1C(=O)/C(=C/c2ccncc2)SC1=S returned PREPL inh -10.3, NR3A LBD binder -1.3, Beta apoptosis -3.1, CHOP inh 15.5, CSC inhib -5.2 and T cruzi repl -11.2.
`O=C1CCCCc2sc(Br)c([N+](=O)[O-])c2N1` gave PREPL inh -1.6, NR3A LBD binder -0.1, Beta apoptosis -8.0, CHOP inh 104.7*, CSC inhib 22.9, T cruzi repl -3.2 and CHOP inh conf 19.4.

Assay outcomes from PubChem BioAssay.
